ChEMBL document CHEMBL3045553, “Isolation and antifungal activity of 4-phenyl-3-butenoic acid from Streptomyces koyangensis strain VK-A60” (2005)
Activity calls are given as the source filed them. No cut-off for these calls is given here.

How the values were obtained:
Candida albicans = assay: Antifungal activity against Candida albicans assessed as inhibition of microbial growth by microtiter broth dilution method; assay type: functional
Outline: (§1)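 Broth microdilution in 24-well plates. Inoculum of 10⁴ CFU/mL, 10 µL per well, in 1 mL potato dextrose broth or nutrient broth. Compound in methanol, 0–100 µg/mL. Incubated at 22–28 °C for 2–5 days and compared with a compound-free growth control. MIC is the lowest concentration showing no growth.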

Alternaria mali = assay: Antifungal activity against Alternaria mali assessed as inhibition of microbial growth by microtiter broth dilution method; assay type: functional
Outline: (§2)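 Spore or zoospore suspension, 10 µL, added to wells of a 24-well dish holding 1 mL potato dextrose broth or nutrient broth. Compound dissolved in methanol and tested over 0–100 µg/mL. Plates held at 22–28 °C and read after 2–5 days against an untreated inoculated control. MIC is the lowest concentration with no visible growth.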

Cladosporium cucumerinum = assay: Antifungal activity against Cladosporium cucumerinum assessed as inhibition of microbial growth by microtiter broth dilution method; assay type: functional; outline: as §2
Ralstonia solanacearum = assay: Antibacterial activity against Ralstonia solanacearum assessed as inhibition of microbial growth by microtiter broth dilution method; assay type: functional
Outline: (§3)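 24-well broth dilution. 10 µL of spore or cell suspension went into 1 mL potato dextrose broth or nutrient broth. Bacterial inoculum was 10⁴ CFU/mL. Compound was dissolved in methanol and tested at 0–100 μg/mL. Plates were incubated at 22–28 °C for 2–5 days against a compound-free growth control. MIC was the lowest concentration showing no growth.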

Bacillus subtilis = assay: Antibacterial activity against Bacillus subtilis subsp. subtilis assessed as inhibition of microbial growth by microtiter broth dilution method; assay type: functional; outline: as §1
[1] = system: Colletotrichum orbiculare; assay: […] antifungal activity against Colletotrichum orbiculare on […] assessed as inhibition of anthracnose development at 500 ug/mL; assay type: functional, organism-based
[2] = system: Colletotrichum orbiculare; assay: Antifungal activity against Colletotrichum orbiculare assessed as inhibition of microbial growth by microtiter broth dilution method; assay type: functional; outline: as §2
Botrytis cinerea = assay: Antifungal activity against Botryotinia fuckeliana assessed as inhibition of microbial growth by microtiter broth dilution method; assay type: functional; outline: as §2
[3] = system: Colletotrichum orbiculare; assay: […] antifungal activity against Colletotrichum orbiculare on two-leaf stage cucumber plant assessed as inhibition of anthracnose development at 100 ug/mL; assay type: functional, organism-based
Outline: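 Cucumber cv. Baekrokdadaki grown at 28 ± 2 °C. Compound in methanol, diluted in 0.1% Tween 20 to 10–500 µg/mL, sprayed on primary leaves 1 day before inoculation. Inoculum was 10⁶ conidia/mL in 0.05% Tween 20, followed by 24 h in a dew chamber at 28 °C. Lesions/cm² on secondary leaves counted at day 6. 6 plants/treatment, 3 replicates; Tween-only control.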

Rhizoctonia solani = assay: Antifungal activity against Rhizoctonia solani assessed as inhibition of microbial growth by microtiter broth dilution method; assay type: functional; outline: as §2
Saccharomyces cerevisiae = assay: Antifungal activity against Saccharomyces cerevisiae assessed as inhibition of microbial growth by microtiter broth dilution method; assay type: functional; outline: as §1
Globisporangium ultimum = assay: Antifungal activity against Pythium ultimum assessed as inhibition of microbial growth by microtiter broth dilution method; assay type: functional; outline: as §2
Phytophthora capsici = assay: Antifungal activity against Phytophthora capsici assessed as inhibition of microbial growth by microtiter broth dilution method; assay type: functional; outline: as §2
Ilyonectria destructans = assay: Antifungal activity against Ilyonectria radicicola assessed as inhibition of microbial growth by microtiter broth dilution method; assay type: functional; outline: as §2
Pyricularia grisea = assay: Antifungal activity against Magnaporthe grisea assessed as inhibition of microbial growth by microtiter broth dilution method; assay type: functional; outline: as §3
Xanthomonas vesicatoria = assay: Antibacterial activity against Xanthomonas vesicatoria assessed as inhibition of microbial growth by microtiter broth dilution method; assay type: functional; outline: as §1
Sclerotinia sclerotiorum = assay: Antifungal activity against Sclerotinia sclerotiorum assessed as inhibition of microbial growth by microtiter broth dilution method; assay type: functional; outline: as §2
[4] = system: Pectobacterium carotovorum subsp. carotovorum; assay: Antibacterial activity against Pectobacterium carotovorum subsp. carotovorum assessed as inhibition of microbial growth by microtiter broth dilution method; assay type: functional; outline: as §1
[5] = system: Fusarium oxysporum f. sp. lycopersici; assay: Antifungal activity against Fusarium oxysporum f. sp. lycopersici assessed as inhibition of microbial growth by microtiter broth dilution method; assay type: functional; outline: as §2

Compound	MIC (Candida albicans) [mg/L]	MIC (Alternaria mali) [mg/L]	MIC (Cladosporium cucumerinum) [mg/L]	MIC (Ralstonia solanacearum) [mg/L]	MIC (Bacillus subtilis) [mg/L]	inhibition [1]	MIC [2] [mg/L]	MIC (Botrytis cinerea) [mg/L]	inhibition [3]	MIC (Rhizoctonia solani) [mg/L]	MIC (Saccharomyces cerevisiae) [mg/L]	MIC (Globisporangium ultimum) [mg/L]	MIC (Phytophthora capsici) [mg/L]	MIC (Ilyonectria destructans) [mg/L]	MIC (Pyricularia grisea) [mg/L]	MIC (Xanthomonas vesicatoria) [mg/L]	MIC (Sclerotinia sclerotiorum) [mg/L]	MIC [4] [mg/L]	MIC [5] [mg/L]
O=C(O)C/C=C/c1ccccc1	> 100	30	30	0.5	3	Active	3	> 100	Active	30	> 100	0.5	30	30	10	10	> 100	1	> 100
N#Cc1c(Cl)c(Cl)c(Cl)c(C#N)c1Cl	–	–	–	–	–	Active	–	–	–	–	–	–	–	–	–	–	–	–	–
